Results on 3 compounds are retold here after PMC6734327 (Heliyon, 2019).

Test [1] relates to MCF-7 (human breast adenocarcinoma). In words: Cytotoxic assay, alamar blue, MCF-7. The format is cell-based. Particulars: MCF7, 72 h, read-out: IC50 MCF-7. The method in brief:
(§1)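 Cells from ATCC, mycoplasma-negative, grown in RPMI 1640 with 10% FBS at 37 °C and 5% CO2. Seeded at 0.7 × 10^5 cells/mL (adherent) or 0.3 × 10^6 cells/mL (suspension), then pre-incubated for 24 h. Test compound in DMSO added for 72 h; doxorubicin was the positive control and DMSO the vehicle control. Resazurin stock (0.312 mg/mL) added 4 h before the end. Absorbance read at 570/595 nm. IC50 taken from non-linear regression of % inhibition versus log concentration.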
In general terms: Alamar Blue is a resazurin reagent that responds to reducing activity.

Test [2] concerns HepG2 (human hepatocellular carcinoma). In words: Cytotoxic assay, alamar blue, HepG2. The format is cell-based. Conditions: HepG2, 72 h, read-out: IC50 HepG2. The gist of the method: as §1
The subject of test [3] is MRC-5 (human lung fibroblast). Description: Cytotoxic assay, alamar blue, non-cancer MRC-5. The format is cell-based. Conditions: MRC5, 72 h, read-out: IC50 MRC-5. The method in brief: as §1
In another test the test system is breast cancer (MCF7). Particulars: read-out: IC50 MCF7; cited from earlier work.
The subject of a further test is prostate cancer (PC-3). Particulars: read-out: IC50 PC-3; cited from earlier work.
A further test relates to lung cancer (SK-LU-1). Particulars: read-out: IC50 SK-LU-1; cited from earlier work.

Some results are limits rather than exact numbers.

With `C[C@]12CC[C@@H]3c4ccc(O)cc4CC[C@H]3[C@@H]1CC[C@@]2(O)c1cn(CC(=O)c2ccccc2)nn1` [3a, 2-(4-((8R,9S,13S,14S,17S)-3,17-dihydroxy-13-methyl-7,8,9,11,12,13,14,15,16,17-decahydro-6H-cyclopenta[a]phenanthren-17-yl)-1H-1,2,3-triazol-1-yl)-1-phenylethan-1-one], the IC50 in test [1] was greater than 54.6 µM; in test [2], 29.7 µM; in test [3] it was greater than 54.6 µM.
In the case of `C[C@]12CC[C@H](O)CC1=CC[C@@H]1[C@@H]2CC[C@]2(C)C(C(=O)Cn3cncn3)=CC[C@@H]12` [3β-hydroxy-21-(1H-1,2,4-triazol-1-yl)pregna-5,16-dien-20-one], the IC50 in the test on breast cancer (MCF7) was 360 µM; with prostate cancer (PC-3), 17 µM; in the test on lung cancer (SK-LU-1), 230 µM.
With `COc1cccc2c1C(=O)c1c(O)c3c(c(O)c1C2=O)C[C@@](O)(C(=O)CO)C[C@@H]3O[C@H]1C[C@H](N)[C@H](O)[C@H](C)O1` [Doxorubicin], in test [3], the IC50 was found to be 2.4 µM.

A word on the IC50: it is the midpoint of a concentration-inhibition curve.
